The text below walks through data of ChEMBL document CHEMBL1795216, “Synthesis and biological evaluations of novel apocynin analogues” (Eur J Med Chem, 2011).

Calls of active or inactive are those of the source. No cut-off for these calls is given here.

What all share (format): functional, cell-based
For assay [1], the system named is RAW264.7. Put plainly: Antioxidant activity in lipopolysaccharide-stimulated mouse RAW264.7 cells assessed as decrease in ROS level at 0.1 to 10 uM using DCFH-DA by fluorescence assay. In a few lines:
(§1)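 RAW 264.7 cells (DMEM, 10% FBS, penicillin-streptomycin) seeded for 24 h, then treated with compounds at […] with or without LPS […]. Loaded with […] DCFH-DA for 20 min at 37 °C in 5% CO2, washed three times with PBS. Fluorescence read at ex488/em525 by laser scanning microscopy and quantified on a microplate reader.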

For assay [2], the system named is RAW264.7. Put plainly: Inhibition of LPS-induced P67phox protein expression in mouse RAW264.7 cells up to 10 uM pretreated for 1 hr before LPS challenge by Western blot analysis. In a few lines: (§2)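 RAW 264.7 cells pretreated 1 h with compound at […], then stimulated with LPS […] for 24 h. Cytoplasmic extracts run on 12% SDS gel and transferred to PVDF. Membranes blocked in 5% nonfat milk/TBS, probed overnight at 4 °C with mouse anti-p67phox and β-actin (1:2000). HRP anti-mouse secondary 1 h at room temperature, ECL detection.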
In general terms: In western blotting, separated proteins are transferred to a membrane and probed.

In assay [3] the test system is RAW264.7. Briefly: Protection against LPS-induced cytotoxicity in mouse RAW264.7 cells assessed as cell viability at 0.1 to 100 uM pretreated for 1 hr before LPS challenge measured after 24 hrs by MTT assay. In a few lines: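 RAW 264.7 cells seeded at 10⁴/well in 96-well plates and grown 24 h at 37 °C, 5% CO2. Pretreated with compounds at […] for 1 h, washed, then exposed to LPS for 24 h. MTT 0.5 mg/ml added for 4 h, formazan dissolved in DMSO, absorbance read at 570 nm.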
Background: Formazan colour is commonly taken as a measure of viable cells.

The subject of assay [4] is RAW264.7. Put plainly: Antioxidant activity in lipopolysaccharide-stimulated mouse RAW264.7 cells assessed as decrease in ROS level using DCFH-DA by fluorescence assay. In a few lines:
as §1

The test system of assay [5] is RAW264.7. Put plainly: Inhibition of LPS-induced P67phox protein expression in mouse RAW264.7 cells compound pretreated for 1 hr before LPS challenge by Western blot analysis. In a few lines:
as §2

Consider `COc1cc(C(C)=O)cc(/C=[N+](\[O-])C(C)(C)C)c1O`, for which the outcome in assay [1] was inactive. Besides, the inhibition entry in assay [2] is “inactive”.
On to `COc1cc(C(C)=O)ccc1O`, for which the outcome in assay [1] and in assay [3] was inactive. Also, the inhibition entry in assay [2] was “inactive”.
As to `COc1cc(C(C)=O)cc(NC(=O)CCCC[C@@H]2CCSS2)c1O`, the Activity entry in assay [4] is “Dose-dependent effect”. Moreover, the result in assay [3] was Active. Also, in assay [5], the inhibition entry was “Dose-dependent effect”.
As to `COc1cc(C(C)=O)cc(CNc2cc(C(C)=O)cc(OC)c2O)c1O`, the Activity entry in assay [4] was “Dose-dependent effect”. Also, in assay [3], the outcome was Active. In assay [5], the inhibition entry was “Dose-dependent effect”.
